Results taken from PubChem BioAssay AID588762 (The Scripps Research Institute Molecular Screening Center, 2011).
Calls of active or inactive are those of the source.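 The calls were made as follows: active = fitted IC50 at or below 10 µM in the dose response luciferase test; inactive = IC50 weaker than 10 µM.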

Molecular target: Epstein-Barr virus nuclear antigen 1 (EBNA-1), Human herpesvirus 4
Test: EBNA-1 inhibitors in cellular reporter, late-stage follow-up, cell-based, luciferase, dose response, assay provider data (AID 588762)
Conditions: 293T Qp-promoter luciferase reporter, EBNA-1 repression
How it was run: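 Material: human 293T cells transiently co-transfected with Qp-promoter luciferase reporter, Flag-tagged EBNA-1; schedule: 48 h at 37 °C after plating; signal: luminescence from Steady-Glo luciferase reagent, rising as EBNA-1 repression lifts; read-out: concentration giving half-maximal luminescence stimulation, four-parameter sigmoidal fit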

SMILES | IC50
COCCn1c(C)cc(C(=O)CSc2nnnn2-c2ccccc2)c1C | > 148 µM (inactive)
Cc1cc(C(=O)CSc2nnnn2-c2cccc(F)c2)c(C)n1CC1CCCO1 (centres undefined) | > 148 µM (inactive)
COc1ccc(-n2nnnc2SCC(=O)c2cc(C)n(CC3CCCO3)c2C)cc1 (centres undefined) | > 16.4 µM (inactive)
Cc1cccc(-n2nnnc2SCC(=O)c2cc(C)n(CC3CCCO3)c2C)c1 (centres undefined) | > 148 µM (inactive)
CCn1c(C)cc(C(=O)CSc2nnnn2-c2ccccc2)c1C | > 148 µM (inactive)
Cc1cc(C(=O)CSc2nnnn2-c2ccccc2)c(C)n1Cc1cccs1 | > 148 µM (inactive)
O=C(CSc1nnnn1-c1ccccc1)c1ccn(CC2CCCO2)c1 (centres undefined) | > 148 µM (inactive)
Cc1cc(C(=O)CSc2nnnn2C2CC2)c(C)n1CC1CCCO1 (centres undefined) | inactive
Cc1ccccc1-n1nnnc1SCC(=O)c1cc(C)n(CC2CCCO2)c1C (centres undefined) | > 148 µM (inactive)
Cc1cc(C(=O)CSc2nnnn2-c2ccccc2)c(C)n1C | inactive
Cc1cc(C(=O)CSc2nnnn2C)c(C)n1CC1CCCO1 (centres undefined) | > 148 µM (inactive)
Cc1cc(C(=O)CSc2nnnn2-c2ccc(Cl)cc2)c(C)n1CC1CCCO1 (centres undefined) | > 148 µM (inactive)

The next lines start with the values.

IC50 | SMILES
inactive | CS(=O)(=O)c1ccc2nc(NC(=O)c3ccc(Cl)cc3)sc2c1
inactive | COc1ccc(C(=O)Nc2nc3ccc(S(C)(=O)=O)cc3s2)cc1
> 148 µM (inactive) | Cc1ccc(C(=O)Nc2nc3ccc(S(C)(=O)=O)cc3s2)cc1
> 148 µM (inactive) | COc1cccc2sc(NC(=O)c3ccc(C)c(C)c3)nc12
> 148 µM (inactive) | COc1ccc2nc(NC(=O)c3ccc(C)c(C)c3)sc2c1
> 148 µM (inactive) | Cc1ccc(C(=O)Nc2nc3cc(F)ccc3s2)cc1C
> 148 µM (inactive) | CS(=O)(=O)c1ccc2nc(NC(=O)c3ccccc3F)sc2c1
> 148 µM (inactive) | CS(=O)(=O)c1ccc2nc(NC(=O)c3cccc(Cl)c3)sc2c1
> 148 µM (inactive) | Cc1ccccc1C(=O)Nc1nc2ccc(S(C)(=O)=O)cc2s1
inactive | COc1cccc(C(=O)Nc2nc3ccc(S(C)(=O)=O)cc3s2)c1
> 148 µM (inactive) | CS(=O)(=O)c1ccc2nc(NC(=O)c3cccc(F)c3)sc2c1
> 148 µM (inactive) | COc1ccccc1C(=O)Nc1nc2ccc(S(C)(=O)=O)cc2s1
> 148 µM (inactive) | COc1ccc2sc(NC(=O)c3ccc(C)c(C)c3)nc2c1
> 148 µM (inactive) | Cc1ccc(C(=O)Nc2nc3ccc(Br)cc3s2)cc1C
> 148 µM (inactive) | Cc1ccc(C(=O)Nc2nc3cc(Br)ccc3s2)cc1C
> 148 µM (inactive) | CS(=O)(=O)c1ccc2nc(NC(=O)c3ccccc3Cl)sc2c1
inactive | Cc1cccc(C(=O)Nc2nc3ccc(S(C)(=O)=O)cc3s2)c1
